Assay results from ChEMBL document CHEMBL4014306, “Pyrazolopyrimidines as Potent Stimulators for Transient Receptor Potential Canonical 3/6/7 Channels” (J Med Chem, 2017).
Active and inactive are the calls of the source. The calls are words filed in the database; no cut-off is given here.

Tests used:
Assay type in all cases: cell-based
[1] = target: T1, Short transient receptor potential channel 3 (Rattus norvegicus) (UniProt Q9JMI9); assay: Agonist activity at TRPC3 in rat primary glomerular mesangial cells assessed as increase in intracellular calcium level at 1 uM in presence of TRPC inhibitor […] by Fluo4-AM dye-based fluorescence assay
T1 sequence (whole entry): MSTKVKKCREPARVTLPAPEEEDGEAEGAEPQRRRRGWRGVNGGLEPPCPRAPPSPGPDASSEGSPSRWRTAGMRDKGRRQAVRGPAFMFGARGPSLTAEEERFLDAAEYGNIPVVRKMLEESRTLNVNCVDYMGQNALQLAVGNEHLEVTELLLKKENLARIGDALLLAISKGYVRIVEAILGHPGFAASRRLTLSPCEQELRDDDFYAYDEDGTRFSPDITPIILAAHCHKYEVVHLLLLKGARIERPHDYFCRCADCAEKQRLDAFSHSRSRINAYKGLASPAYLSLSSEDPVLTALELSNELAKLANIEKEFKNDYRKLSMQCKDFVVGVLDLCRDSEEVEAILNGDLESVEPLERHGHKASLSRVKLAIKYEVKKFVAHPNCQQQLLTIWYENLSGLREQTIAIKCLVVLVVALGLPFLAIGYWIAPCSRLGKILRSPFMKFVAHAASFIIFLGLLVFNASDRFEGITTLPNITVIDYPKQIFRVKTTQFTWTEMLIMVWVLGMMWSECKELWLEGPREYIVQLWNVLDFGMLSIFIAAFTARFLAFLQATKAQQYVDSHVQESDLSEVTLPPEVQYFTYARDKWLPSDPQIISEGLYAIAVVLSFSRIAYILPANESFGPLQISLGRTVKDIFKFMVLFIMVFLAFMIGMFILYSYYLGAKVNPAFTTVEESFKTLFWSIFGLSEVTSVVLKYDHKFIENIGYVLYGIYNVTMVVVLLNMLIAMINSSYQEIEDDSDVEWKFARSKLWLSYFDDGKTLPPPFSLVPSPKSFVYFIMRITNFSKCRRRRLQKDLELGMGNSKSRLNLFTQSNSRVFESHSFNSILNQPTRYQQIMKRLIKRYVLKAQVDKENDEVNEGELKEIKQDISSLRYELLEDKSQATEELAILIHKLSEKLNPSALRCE
Procedure, shortened: (§1)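 Rat glomerular mesangial cells, isolated by graded sieving from male Sprague–Dawley rats, collagenase-digested, cultured in RPMI 1640 with 17% FBS. Grown overnight on coverslips, then loaded with 10 μM Fluo4-AM and 0.02% pluronic F-127 for 1 h at 37 °C in 1 mM Ca2+ saline, pH 7.4. Compound at 1 μM. Confocal imaging, ex 488/em 515 nm, read as F/F0. For the 2-APB condition, 30 μM 2-APB for 2 min beforehand and kept during compound application.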

Rattus norvegicus = species on record: Rattus norvegicus; assay: Agonist activity at TRPC6 in rat primary glomerular mesangial cells assessed as increase in intracellular calcium level at 1 uM by Fluo4-AM dye-based fluorescence assay; procedure, shortened: as §1
HEK293 = assay: Induction of intracellular calcium level in HEK293 cells at 30 uM measured for 2.5 mins by Fluo-4-AM dye based FLIPR assay; details: human, hek293, 2.5 min
[2] = target: T2, Transient receptor potential cation channel subfamily M member 5 (Homo sapiens) (UniProt Q9NZQ8); assay: Inhibition of human TRPM5 expressed in HEK293 cells assessed as decrease in carbachol-evoked membrane depolarization at 22 uM preincubated for 2 mins followed by carbachol addition measured for 2.5 mins by FLIPR membrane potential dye-based fluorescence assay relative to control
T2 sequence (whole entry): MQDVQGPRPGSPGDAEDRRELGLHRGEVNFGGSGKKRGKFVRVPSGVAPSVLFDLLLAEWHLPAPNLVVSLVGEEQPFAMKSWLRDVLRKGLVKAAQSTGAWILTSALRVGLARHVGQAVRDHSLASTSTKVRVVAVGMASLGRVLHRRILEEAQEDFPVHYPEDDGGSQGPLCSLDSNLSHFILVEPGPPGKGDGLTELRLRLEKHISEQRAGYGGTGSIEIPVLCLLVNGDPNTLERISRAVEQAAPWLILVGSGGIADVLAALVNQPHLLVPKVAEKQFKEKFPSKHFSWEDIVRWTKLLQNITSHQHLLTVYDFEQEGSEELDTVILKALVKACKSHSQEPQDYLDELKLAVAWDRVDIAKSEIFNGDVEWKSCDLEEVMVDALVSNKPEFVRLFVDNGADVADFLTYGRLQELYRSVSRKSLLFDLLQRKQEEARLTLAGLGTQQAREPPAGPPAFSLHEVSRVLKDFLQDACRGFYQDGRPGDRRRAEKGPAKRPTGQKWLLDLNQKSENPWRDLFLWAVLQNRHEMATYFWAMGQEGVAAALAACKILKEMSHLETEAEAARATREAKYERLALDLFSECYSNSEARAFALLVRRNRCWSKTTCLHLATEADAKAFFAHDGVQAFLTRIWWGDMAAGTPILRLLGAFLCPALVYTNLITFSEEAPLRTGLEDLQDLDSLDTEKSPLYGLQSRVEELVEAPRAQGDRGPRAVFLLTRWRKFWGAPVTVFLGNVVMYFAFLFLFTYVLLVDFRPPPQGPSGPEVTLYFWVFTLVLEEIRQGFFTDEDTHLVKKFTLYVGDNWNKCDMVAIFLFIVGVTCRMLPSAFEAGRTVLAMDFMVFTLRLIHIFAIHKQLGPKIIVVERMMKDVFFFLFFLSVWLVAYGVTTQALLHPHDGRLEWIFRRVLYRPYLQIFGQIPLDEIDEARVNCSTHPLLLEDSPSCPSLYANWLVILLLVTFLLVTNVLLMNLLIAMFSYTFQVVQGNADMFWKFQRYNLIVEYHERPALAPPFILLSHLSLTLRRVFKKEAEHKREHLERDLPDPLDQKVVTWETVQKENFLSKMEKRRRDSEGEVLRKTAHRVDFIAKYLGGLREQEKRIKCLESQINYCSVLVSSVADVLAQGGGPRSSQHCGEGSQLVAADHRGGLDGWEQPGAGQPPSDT
Procedure, shortened: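 Same TRP panel as for the stimulation tests, with FMP dye for TRPC4 and M5 and Fluo8-AM for TRPA1, V1 and M8. Compound applied for 2 min before the channel agonist (TRPC4: 1 μM DAMGO). Inhibition of the agonist response measured on a FlexStation at 32 °C.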

Compound: Cc1nn2c(O)cc(C3CCN(C(=O)OCc4ccccc4)CC3)nc2c1-c1ccc(F)cc1
- Activity [1]: inactive
- Activity (Rattus norvegicus): Active

Compound: CCOC(=O)N1CCC(c2cc(O)n3nc(C)c(-c4ccc(F)cc4)c3n2)CC1
- Activity (HEK293): Non-Toxic

Compound: CCOC(=O)N1CCC(c2cc(O)n3nc(C)c(-c4ccc(C(F)(F)F)cc4)c3n2)CC1
- inhibition [2]: < 20%
